The test system of test [1] is HCT-116. Nature of the test: Induction of apoptosis in human HCT116 cells assessed as effect on cleaved caspase-3 expression at 50 uM preincubated for 12 hrs followed by TNF-stimulation and measured after 24 hrs by Western blot analysis. Type of test: functional, cell-based. In outline:
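HCT116 pretreated 12 h with 50 μM, then TNF (10 ng/mL) 24 h; whole cell extracts blotted for cleaved caspase-8, cleaved caspase-3, cleaved PARP, tubulin.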

Test [2] has as its system HCT-116. Nature of the test: Induction of apoptosis in human HCT116 cells assessed as viable cells at 50 uM after 12 hrs by Annexin-V/PI-staining based flow cytometric analysis (reference value: 95.3%). Type of test: functional. The following applies: HCT-116, 12 h, read-out: Activity.
Test [3] deals with HCT-116. Nature of the test: Induction of apoptosis in human HCT116 cells assessed as PARP cleavage at 50 uM after 12 hrs by Western blot analysis. Type of test: functional, cell-based.
Test [4] concerns the target Hypoxia-inducible factor 1-alpha (Homo sapiens) (UniProt Q16665). The test is described as follows: Inhibition of HIF1alpha transcriptional activity in hypoxia-induced human HCT116 cells co-transfected with luciferase reporter plasmid containing six copies of HREs and pRL-CMV plasmid by luciferase reporter gene assay. Type of test: cell-based. The note with it: HCT-116. In outline: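 HCT116 transiently co-transfected with pGL3-HRE-luciferase and pRL-CMV; after 24 h, incubated under hypoxia with graded concentrations; luciferase activity read; mean ± SD, three independent experiments.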

Test [5] deals with HCT-116. Nature of the test: Induction of apoptosis in human HCT116 cells assessed as viable cells at 50 uM preincubated for 12 hrs followed by TNF stimulation and measured after 24 hrs by Annexin-V/PI-staining based flow cytometric analysis (reference value: 92.4%). The class given is functional. The following applies: read-out: Activity.
Test [6] deals with HCT-116. The test is described as follows: Induction of apoptosis in human HCT116 cells assessed as necrotic cells at 50 uM after 12 hrs by Annexin-V/PI-staining based flow cytometric analysis (reference value: 3.5%). Type of test: functional.
Test [7] relates to HCT-116. Nature of the test: Induction of apoptosis in human HCT116 cells assessed as necrotic cells at 50 uM preincubated for 12 hrs followed by TNF stimulation and measured after 24 hrs by Annexin-V/PI-staining based flow cytometric analysis (reference value: 3.6%). Type of test: functional.
Test [8] addresses T1, Mitogen-activated protein kinase 14 (Homo sapiens, UniProt Q16539). Nature of the test: Inhibition of recombinant human p38alpha expressed in Escherichia coli assessed as residual activity at 10 uM (reference value: 100 +/- 0.1%). In outline: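 Single-point kinase screen at 10 μM, in duplicate; ALK5 as human GST-fusion from baculovirus/Sf9, p38α as untagged human protein from E. coli; residual activity relative to DMSO vehicle, mean ± SD of two independent experiments.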

The target of test [9] is T1, Mitogen-activated protein kinase 14. Nature of the test: Inhibition of recombinant human p38alpha expressed in Escherichia coli. The gist of the method: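 IC50 determination against ALK5 (human GST-fusion, Sf9 baculovirus) and p38α (untagged human, E. coli); values averaged from three independent experiments run in triplicate.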
Test [10] deals with HCT-116. Nature of the test: Down regulation of TNF-induced MMP9 protein expression in human HCT116 cells at 50 uM pretreated for 12 hrs followed by TNF stimulation and measured after 24 hrs by Western blot analysis. The class given is functional, cell-based. The gist of the method:
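HCT116 pretreated 12 h with 50 μM, then TNF (10 ng/mL) 24 h; whole cell extracts immunoblotted for ICAM-1, MMP-9, VEGF with tubulin as loading reference.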

The subject of test [11] is HCT-116. Nature of the test: Inhibition of HIF1alpha accumulation in hypoxia-induced human HCT116 cells at 50 uM preincubated for 30 mins in presence of proteasome inhibitor MG-132 followed by compound addition and measured after 12 hrs under hypoxic condition by Western blot analysis. Type of test: functional, cell-based. In outline: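 HCT116 pretreated with MG-132 (10 μM) 30 min, then compound (50 μM) under 1% O₂ for 12 h; nuclear HIF-1α by Western blot, Topo-I loading control.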

The test system of test [12] is HCT-116. Nature of the test: Induction of apoptosis in human HCT116 cells assessed as early apoptotic cells at 50 uM after 12 hrs by Annexin-V/PI-staining based flow cytometric analysis (reference value: 1%). Type of test: functional.

Active and inactive are the calls of the source. No cut-off for these calls is given here.

T1 sequence (Q16539 whole entry, the tested form may be a part): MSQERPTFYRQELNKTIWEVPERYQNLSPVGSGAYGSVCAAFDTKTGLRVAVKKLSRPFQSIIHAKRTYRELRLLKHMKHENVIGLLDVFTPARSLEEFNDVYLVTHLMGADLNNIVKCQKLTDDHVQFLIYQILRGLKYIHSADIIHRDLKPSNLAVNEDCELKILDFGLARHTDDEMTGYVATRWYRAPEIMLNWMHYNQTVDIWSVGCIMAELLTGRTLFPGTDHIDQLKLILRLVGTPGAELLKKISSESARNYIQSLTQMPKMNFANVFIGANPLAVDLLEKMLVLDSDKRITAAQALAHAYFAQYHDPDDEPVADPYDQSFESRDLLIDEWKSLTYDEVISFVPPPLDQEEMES
Hypoxia-inducible factor 1-alpha (Homo sapiens), sequence (Q16665 whole entry, looked up): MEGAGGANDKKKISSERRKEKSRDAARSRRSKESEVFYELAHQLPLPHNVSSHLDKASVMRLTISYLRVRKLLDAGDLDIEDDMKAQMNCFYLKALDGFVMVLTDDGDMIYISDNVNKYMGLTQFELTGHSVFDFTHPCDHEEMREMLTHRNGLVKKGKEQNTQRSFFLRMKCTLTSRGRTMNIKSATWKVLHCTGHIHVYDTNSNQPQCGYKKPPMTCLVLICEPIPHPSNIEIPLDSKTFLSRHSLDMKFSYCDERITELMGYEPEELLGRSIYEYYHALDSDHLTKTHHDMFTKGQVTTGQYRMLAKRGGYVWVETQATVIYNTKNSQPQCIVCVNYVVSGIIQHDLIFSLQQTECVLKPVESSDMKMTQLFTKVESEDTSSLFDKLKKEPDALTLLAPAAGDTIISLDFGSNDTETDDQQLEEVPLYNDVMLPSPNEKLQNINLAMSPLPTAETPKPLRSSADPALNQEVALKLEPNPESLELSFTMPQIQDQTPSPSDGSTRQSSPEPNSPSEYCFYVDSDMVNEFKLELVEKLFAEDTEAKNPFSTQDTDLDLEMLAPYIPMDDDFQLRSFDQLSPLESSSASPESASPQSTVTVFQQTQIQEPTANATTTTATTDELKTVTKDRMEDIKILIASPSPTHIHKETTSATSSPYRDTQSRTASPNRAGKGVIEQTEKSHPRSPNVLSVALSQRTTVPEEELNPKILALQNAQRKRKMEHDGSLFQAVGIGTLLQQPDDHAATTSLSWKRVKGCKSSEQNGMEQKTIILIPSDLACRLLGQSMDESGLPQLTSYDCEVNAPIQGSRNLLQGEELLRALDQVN

Take `Cc1cccc(-c2nn(CC(=S)Nc3cccc(C#N)c3)cc2-c2ccnc3ccccc23)n1`: the outcome in test [1], in test [3] and in test [10] was Active. For the same compound, the viability at 50 µM in test [2] amounted to 85.2%; in test [5] it was 86.8%. Moreover, the inhibition result in test [4] is “Dose-dependent effect”. For the same compound, the Activity in test [6] amounted to 8.5%; in test [7], 5.4%; in test [8], 3%; in test [12], 3.1%. The IC50 in [9] came out at 104 nM. Moreover, in [11], the inhibition entry is “Active”.

The values are drawn from ChEMBL document CHEMBL4613227, “Synthesis and evaluation of the HIF-1α inhibitory activity of 3(5)-substituted-4-(quinolin-4-yl)- and 4-(2-phenylpyridin-4-yl)pyrazoles as inhibitors of ALK5” (Bioorg Med Chem Lett, 2020).
